Drawing on ChEMBL document CHEMBL1817665, “Synthesis and identification of β-aryloxyquinolines and their pyrano[3,2-c]chromene derivatives as a new class of antimicrobial and antituberculosis agents” (2011), this text covers MIC99, inhibition and MIC for 13 compounds.

One test deals with Aspergillus fumigatus. The test can be described thus: […] activity against 10^8 CFU/mL Aspergillus fumigatus MTCC 3008 by NCCLS M100-S12(M7) broth microdilution method. Type of test: functional.
In another test the test system is Candida albicans. The test is described as follows: […] activity against 10^8 CFU/mL Candida albicans MTCC 227 by NCCLS M100-S12(M7) broth microdilution method. Type of test: functional. (In general: Broth dilution looks for growth in wells or tubes with falling amounts of substance.)
For the next test, the system named is Bacillus subtilis. The test can be described thus: Antibacterial activity against 10^8 CFU/mL Bacillus subtilis MTCC 441 by NCCLS M100-S12(M7) broth microdilution method. Type of test: functional. Put shortly: (§1)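 Broth microdilution in Mueller Hinton broth. Inoculum was adjusted by turbidity to 10^8 CFU/mL. Compounds came from 2000 µg/mL DMSO stocks. Primary screen used 500, 250 and 200 µg/mL; actives were retested at 100, 62.5, 50 and 25 µg/mL. Tubes were incubated overnight at 37 °C. […] A known-sensitivity organism was run in parallel.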

In the next test the test system is Clostridium tetani. The test can be described thus: Antibacterial activity against 10^8 CFU/mL Clostridium tetani MTCC 449 by NCCLS M100-S12(M7) broth microdilution method. Type of test: functional. A digest of the protocol:
as §1

The subject of another test is Streptococcus pneumoniae. The test is described as follows: Antibacterial activity against 10^8 CFU/mL Streptococcus pneumoniae MTCC 1936 by NCCLS M100-S12(M7) broth microdilution method. It is filed as functional. A digest of the protocol:
as §1

In the next test the test system is Escherichia coli. The test is described as follows: Antibacterial activity against 10^8 CFU/mL Escherichia coli MTCC 443 by NCCLS M100-S12(M7) broth microdilution method. It is filed as functional. A digest of the protocol: as §1
The subject of another test is Salmonella typhi. The test can be described thus: Antibacterial activity against 10^8 CFU/mL Salmonella typhi MTCC 98 by NCCLS M100-S12(M7) broth microdilution method. It is filed as functional, Salmonella enterica subsp. enterica serovar Typhi. The following applies: Salmonella enterica. Put shortly:
as §1

A further test has as its system Vibrio cholerae. The test is described as follows: Antibacterial activity against 10^8 CFU/mL Vibrio cholerae MTCC 3906 by NCCLS M100-S12(M7) broth microdilution method. It is filed as functional. Put shortly:
as §1

Test [1] relates to Mycobacterium tuberculosis. The test is described as follows: Antituberculosis activity against Mycobacterium tuberculosis H37Rv at 250 ug/mL after 24 hrs by Lowenstein-Jensen method. Type of test: functional.
The subject of test [2] is Mycobacterium tuberculosis. The test can be described thus: Antituberculosis activity against Mycobacterium tuberculosis H37Rv after 24 hrs by Lowenstein-Jensen method. It is filed as functional.

≈ marks a conversion by molar mass, not a printed value.

As to NYSTATIN, the MIC99 in the test on Aspergillus fumigatus and with Candida albicans was 100 µg/mL throughout.

On to `CC1(C)S[C@@H]2[C@H](NC(=O)[C@H](N)c3ccccc3)C(=O)N2[C@H]1C(=O)O` [AMPICILLIN], for which the MIC99 in the test on Bacillus subtilis was determined as 250 µg/mL (≈ 715 µM); in the test on Clostridium tetani, 250 µg/mL (≈ 715 µM); with Streptococcus pneumoniae, 100 µg/mL (≈ 286 µM); against Escherichia coli, 100 µg/mL (≈ 286 µM); in the test with Salmonella typhi, 100 µg/mL (≈ 286 µM); in the test with Vibrio cholerae it was 100 µg/mL (≈ 286 µM).

Consider `COC1=CC(=O)C[C@@H](C)[C@]12Oc1c(Cl)c(OC)cc(OC)c1C2=O` [GRISEOFULVIN], for which the MIC99 in the test with Aspergillus fumigatus was 100 µg/mL (≈ 283 µM); in the test on Candida albicans, 500 µg/mL (≈ 1420 µM).

With `O=Cc1cc2ccccc2nc1Oc1ccccc1`, the MIC99 is 1000 µg/mL (≈ 4010 µM) with Bacillus subtilis; 500 µg/mL (≈ 2010 µM) in the test on Clostridium tetani; 500 µg/mL (≈ 2010 µM) in the test on Streptococcus pneumoniae; 500 µg/mL (≈ 2010 µM) against Escherichia coli; 500 µg/mL (≈ 2010 µM) against Salmonella typhi; 500 µg/mL (≈ 2010 µM) against Vibrio cholerae. Moreover, the MIC99 in the test with Aspergillus fumigatus and in the test on Candida albicans was over 1000 µg/mL each time. Further, in test [1], the inhibition at 250 µg/mL was 95%. The same compound gave an MIC in test [2] of 260 µg/mL (≈ 1040 µM).

Regarding `NNC(=O)c1ccncc1` [ISONIAZID], the lowest concentration to inhibit growth in test [2] (MIC) was 0.2 µg/mL (≈ 1.46 µM).

Consider `O=Cc1cc2ccccc2nc1Oc1ccc(Cl)cc1`, for which the MIC99 against Bacillus subtilis is 200 µg/mL (≈ 705 µM); with Clostridium tetani, 500 µg/mL (≈ 1760 µM); against Streptococcus pneumoniae, 62.5 µg/mL (≈ 220 µM); in the test on Escherichia coli, 100 µg/mL (≈ 352 µM); in the test with Salmonella typhi it was 200 µg/mL (≈ 705 µM); in the test on Vibrio cholerae, 500 µg/mL (≈ 1760 µM). For the same compound, the MIC99 against Aspergillus fumigatus was over 1000 µg/mL; with Candida albicans, 250 µg/mL (≈ 881 µM). The compound further registered an inhibition at 250 µg/mL in test [1] of 64%.

For `Cc1ccc2nc(Oc3ccccc3)c(C=O)cc2c1`, the MIC99 in the test on Bacillus subtilis was 250 µg/mL (≈ 950 µM); against Clostridium tetani, 200 µg/mL (≈ 760 µM); in the test on Streptococcus pneumoniae it was 500 µg/mL (≈ 1900 µM); against Escherichia coli, 200 µg/mL (≈ 760 µM); in the test on Salmonella typhi, 200 µg/mL (≈ 760 µM); in the test with Vibrio cholerae, 250 µg/mL (≈ 950 µM). In addition, the results for the MIC99 with Aspergillus fumigatus and with Candida albicans were 500 µg/mL (≈ 1900 µM) and 250 µg/mL (≈ 950 µM), respectively. In addition, the inhibition at 250 µg/mL in test [1] was determined as 62%.

As for `COc1ccc2nc(Oc3ccccc3)c(C=O)cc2c1`, the MIC99 against Bacillus subtilis is 100 µg/mL (≈ 358 µM); against Clostridium tetani, 250 µg/mL (≈ 895 µM); against Streptococcus pneumoniae, 200 µg/mL (≈ 716 µM); in the test on Escherichia coli, 62.5 µg/mL (≈ 224 µM); in the test on Salmonella typhi it was 100 µg/mL (≈ 358 µM); in the test with Vibrio cholerae, 200 µg/mL (≈ 716 µM). The values for the MIC99 against Aspergillus fumigatus and with Candida albicans were over 1000 µg/mL and 1000 µg/mL (≈ 3580 µM), respectively. Moreover, the inhibition at 250 µg/mL in [1] was determined as 42%.

As to `COc1ccc2nc(Oc3ccc(Cl)cc3)c(C=O)cc2c1`, the MIC99 worked out at 200 µg/mL (≈ 637 µM) against Bacillus subtilis; 200 µg/mL (≈ 637 µM) against Clostridium tetani; 250 µg/mL (≈ 797 µM) against Streptococcus pneumoniae; 200 µg/mL (≈ 637 µM) against Escherichia coli; 200 µg/mL (≈ 637 µM) in the test on Salmonella typhi; 200 µg/mL (≈ 637 µM) in the test with Vibrio cholerae. Besides, the MIC99 in the test with Aspergillus fumigatus was determined as 1000 µg/mL (≈ 3190 µM); in the test on Candida albicans, 500 µg/mL (≈ 1590 µM). In test [1], this compound registered an inhibition at 250 µg/mL of 54%.

Take `COc1ccc2nc(Oc3ccc(C)cc3)c(C=O)cc2c1`: the MIC99 stood at 250 µg/mL (≈ 852 µM) in the test on Bacillus subtilis; 500 µg/mL (≈ 1700 µM) in the test with Clostridium tetani; 500 µg/mL (≈ 1700 µM) in the test on Streptococcus pneumoniae; 250 µg/mL (≈ 852 µM) against Escherichia coli; 250 µg/mL (≈ 852 µM) against Salmonella typhi; 500 µg/mL (≈ 1700 µM) in the test with Vibrio cholerae. Moreover, the MIC99 against Aspergillus fumigatus came out at 1000 µg/mL (≈ 3410 µM); in the test on Candida albicans, 250 µg/mL (≈ 852 µM). Moreover, the inhibition at 250 µg/mL in test [1] stood at 23%.

On to `Cc1ccc(Oc2nc3ccccc3cc2C=O)cc1`, for which the MIC99 worked out at 500 µg/mL (≈ 1900 µM) against Bacillus subtilis; 250 µg/mL (≈ 950 µM) against Clostridium tetani; 250 µg/mL (≈ 950 µM) with Streptococcus pneumoniae; 100 µg/mL (≈ 380 µM) in the test on Escherichia coli; 100 µg/mL (≈ 380 µM) in the test on Salmonella typhi; 250 µg/mL (≈ 950 µM) in the test on Vibrio cholerae. For the same compound, the MIC99 against Aspergillus fumigatus and against Candida albicans was 500 µg/mL (≈ 1900 µM) each time. In addition, in test [1], the inhibition at 250 µg/mL was found to be 74%.

Take `Cc1ccc(Oc2nc3ccc(C)cc3cc2C=O)cc1`: the MIC99 turned out to be 250 µg/mL (≈ 901 µM) against Bacillus subtilis; 200 µg/mL (≈ 721 µM) with Clostridium tetani; 200 µg/mL (≈ 721 µM) against Streptococcus pneumoniae; 50 µg/mL (≈ 180 µM) in the test with Escherichia coli; 100 µg/mL (≈ 361 µM) with Salmonella typhi; 200 µg/mL (≈ 721 µM) in the test with Vibrio cholerae. For the same compound, the MIC99 is 1000 µg/mL (≈ 3610 µM) in the test on Aspergillus fumigatus and 500 µg/mL (≈ 1800 µM) against Candida albicans. In addition, in test [1], testing at 250 µg/mL gave an inhibition of 84%.

With `Cc1ccc2nc(Oc3ccc(Cl)cc3)c(C=O)cc2c1`, the MIC99 against Bacillus subtilis is 500 µg/mL (≈ 1680 µM); in the test on Clostridium tetani, 500 µg/mL (≈ 1680 µM); in the test on Streptococcus pneumoniae, 250 µg/mL (≈ 840 µM); with Escherichia coli, 250 µg/mL (≈ 840 µM); against Salmonella typhi it was 100 µg/mL (≈ 336 µM); against Vibrio cholerae it was 500 µg/mL (≈ 1680 µM). The MIC99 in the test on Aspergillus fumigatus is 1000 µg/mL (≈ 3360 µM); with Candida albicans, 500 µg/mL (≈ 1680 µM). In addition, the inhibition at 250 µg/mL in test [1] was 93%. This compound also displayed an MIC in test [2] of 310 µg/mL (≈ 1040 µM).

As a reminder, the MIC99 is the lowest concentration that inhibits either 99% of growth or 99% of the strains tested, depending on the study. In general, inhibition refers to the percentage by which the read-out fell short of the control. As usually defined, the MIC is the lowest concentration found to suppress growth. Higher therefore signals a need for much substance.
